Results on five compounds are retold here after ChEMBL document CHEMBL1141112, “Synthesis and antiinflammatory activity of coumarin derivatives” (J Med Chem, 2005).

A word on the IC50: it is the concentration needed to halve the response being measured. The term Inhibition denotes the change of the read-out against control, counted positive when it falls. Low values mean a response near the control, high ones a response far below the control. As a reminder, the inhibition is the relative decrease from the control value, in per cent.

Assay [1] is described as follows: Percent heme protein dependent lipid peroxidation (1 mM) upon incubation for 10 min at 37 degree C. in pH 7.4 with arachidonic acid and H2O2; no action. It counts as functional. Summed up: (§1)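 Heme 50 μM, arachidonic acid 0.4 mM, test compound and H2O2 0.5 mM incubated together for 10 min at 37 °C in KH2PO4–KOH buffer (50 mM, pH 7.4). Tested at 0.1 and 1 mM. At least triplicate; absorbance SD under 10% of mean.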

The target in assay [2] is T1, Seed linoleate 13S-lipoxygenase-1 (Glycine max, UniProt P08170).
T1 sequence (P08170 whole entry): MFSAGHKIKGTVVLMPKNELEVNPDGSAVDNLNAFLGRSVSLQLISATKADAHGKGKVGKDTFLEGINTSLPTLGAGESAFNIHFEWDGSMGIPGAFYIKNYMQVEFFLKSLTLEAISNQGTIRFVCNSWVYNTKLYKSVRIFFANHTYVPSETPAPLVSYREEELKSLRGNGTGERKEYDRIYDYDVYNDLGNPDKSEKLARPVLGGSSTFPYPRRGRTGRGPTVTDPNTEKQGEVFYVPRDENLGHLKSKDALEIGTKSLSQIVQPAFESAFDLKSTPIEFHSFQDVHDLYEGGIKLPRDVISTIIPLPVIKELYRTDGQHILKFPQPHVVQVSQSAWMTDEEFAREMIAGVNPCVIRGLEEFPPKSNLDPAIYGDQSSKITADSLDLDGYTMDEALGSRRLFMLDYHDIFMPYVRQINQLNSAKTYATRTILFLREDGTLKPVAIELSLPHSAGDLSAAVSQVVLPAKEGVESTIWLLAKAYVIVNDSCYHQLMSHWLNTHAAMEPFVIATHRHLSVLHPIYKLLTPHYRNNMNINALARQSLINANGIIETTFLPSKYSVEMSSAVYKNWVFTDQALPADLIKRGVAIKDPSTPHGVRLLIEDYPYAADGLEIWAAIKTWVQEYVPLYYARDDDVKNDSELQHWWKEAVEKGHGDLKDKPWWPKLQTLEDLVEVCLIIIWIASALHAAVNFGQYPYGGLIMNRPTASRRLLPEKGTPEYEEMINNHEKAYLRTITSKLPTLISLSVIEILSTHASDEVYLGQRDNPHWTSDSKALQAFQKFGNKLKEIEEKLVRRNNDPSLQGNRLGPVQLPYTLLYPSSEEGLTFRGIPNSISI
The assay is described as follows: Inhibitory concentration against soybean lipoxygenase upon incubation with sodium linoleate (0.1 mM) at RT; no action.

Assay [3] can be described thus: Percent heme protein dependent lipid peroxidation (0.1 mM) upon incubation for 10 min at 37 degree C. in pH 7.4 with arachidonic acid and H2O2; no action. The assay is classed as functional. Summed up: as §1
Assay [4] can be described thus: Superoxide radical scavenging activity at 1 mM upon incubation for 2 min at RT in pH 7.4 with PMS, NADH and NBT by nitroblue tetrazolium method.
In assay [5] the test system is Rattus norvegicus. As to the kind of experiment: Percent inhibition of carrageenan 2% (0.1 mL intradermal) induced paw edema at the i.p. dose of 0.01 m mol/kg in fisher 344 rats; n=5. It counts as functional. Summed up:
(§2)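 Right hind paw edema in Fischer 344 rats (150–200 g) induced by intradermal 0.1 mL 2% carrageenin in water. Rats killed 3.5 h after carrageenin; injected minus uninjected paw weight compared with water-treated controls and expressed as percent inhibition. Mean of two experiments, five animals per group; Student's t-test.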

Assay [6] has as its system Rattus norvegicus. The assay is described as follows: Onset of arthritis measured as arthritic score at p.o. dose of 80 mg/kg in rats injected intradermally with Freund's adjuvant after 24 days. The assay is classed as functional. To be noted: route oral.
The test system of assay [7] is Rattus norvegicus. The assay is described as follows: Onset of arthritis measured as arthritic score at i.p. dose of 0.001 m mol/kg in rats injected intradermally with Freund's adjuvant after 18 days. The assay is classed as functional. Summed up: (§3)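 Fischer 344 rats, five per group, given Freund's adjuvant (0.6 mg desiccated Mycobacterium butyricum in 0.1 mL liquid paraffin) intradermally at tail base. Compound given ip at 0.001 mmol/kg from day 0, every other day for 24 days; absolute controls got vehicle only. Score: one point per inflamed wrist/ankle plus one per involved phalangeal joint, max five per limb, every 2 days from day 14. Run in duplicate.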

In assay [8] the test system is Rattus norvegicus. As to the kind of experiment: Onset of arthritis measured as arthritic score at i.p. dose of 0.001 m mol/kg in rats injected intradermally with Freund's adjuvant after 12 days. It counts as functional. The method in brief:
as §3

Assay [9] relates to Rattus norvegicus. As to the kind of experiment: Onset of arthritis measured as arthritic score at i.p. dose of 0.001 m mol/kg in rats injected intradermally with Freund's adjuvant after 8 days. The assay is classed as functional. The method in brief:
as §3

For assay [10], the system named is Rattus norvegicus. As to the kind of experiment: Onset of arthritis measured as arthritic score at i.p. dose of 0.001 m mol/kg in rats injected intradermally with Freund's adjuvant after 16 days. The assay is classed as functional. The method in brief: as §3
The test system of assay [11] is Rattus norvegicus. As to the kind of experiment: Onset of arthritis measured as arthritic score at i.p. dose of 0.001 m mol/kg in rats injected intradermally with Freund's adjuvant after 4 days. The assay is classed as functional. Summed up:
as §3

For assay [12], the system named is Rattus norvegicus. The assay is described as follows: Duration of paralysis in rats (injected i.p. with 10 mg/1 mL/g of zoxazolamine) at i.p. dose of 0.001 m mol/kg after 24 days. The assay is classed as functional. The method in brief: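 Fischer 344 rats, groups of five, given Freund's Adjuvant intradermally at tail base; compound ip 0.001 mmol/kg from day zero every other day for 24 days. On day 24, ≥12 h after last dose, zoxazolamine ip 10 mg/1 mL/g as aqueous Tween 80 suspension; paralysis duration timed. Run in duplicate.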

Assay [13] has as its system Rattus norvegicus. The assay is described as follows: Onset of arthritis measured as arthritic score at i.p. dose of 0.001 m mol/kg in rats injected intradermally with Freund's adjuvant after 10 days. It counts as functional. The method in brief:
as §3

The subject of assay [14] is Rattus norvegicus. The assay is described as follows: Onset of arthritis measured as arthritic score at i.p. dose of 0.001 m mol/kg in rats injected intradermally with Freund's adjuvant after 22 days. The assay is classed as functional. The method in brief: as §3
Assay [15] can be described thus: Percent heme protein dependent lipid peroxidation at (0.1 mM) upon incubation for 10 min at 37 degree C. in pH 7.4 with arachidonic acid and H2O2. The assay is classed as functional. Summed up:
as §1

For assay [16], the system named is Rattus norvegicus. The assay is described as follows: Onset of arthritis measured as arthritic score at i.p. dose of 0.001 m mol/kg in rats injected intradermally with Freund's adjuvant after 6 days. It counts as functional. The method in brief: as §3
Assay [17] has as its target Prostaglandin G/H synthase 1 (Homo sapiens) (UniProt P23219). To be noted: at 1 mM.
The test system of assay [18] is Rattus norvegicus. The assay is described as follows: Onset of arthritis measured as arthritic score at i.p. dose of 0.001 m mol/kg in rats injected intradermally with Freund's adjuvant after 14 days. The assay is classed as functional. Summed up: as §3
The test system of assay [19] is Rattus norvegicus. As to the kind of experiment: Onset of arthritis measured as arthritic score at i.p. dose of 0.001 m mol/kg in rats injected intradermally with Freund's adjuvant after 20 days. It counts as functional. Summed up:
as §3

In assay [20] the test system is Rattus norvegicus. As to the kind of experiment: Onset of arthritis measured as arthritic score at i.p. dose of 0.001 m mol/kg in rats injected intradermally with Freund's adjuvant after 24 days. The assay is classed as functional. Summed up: as §3
Assay [21] has as its target T1, Seed linoleate 13S-lipoxygenase-1. The assay is described as follows: Inhibitory concentration against soybean lipoxygenase upon incubation with sodium linoleate (0.1 mM) at RT. The method in brief:
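Soybean lipoxygenase (0.2 mL enzyme solution, 1/3 ×10^4 w/v in saline) incubated at room temperature with test compounds in ethanol and sodium linoleate 0.1 mM as substrate. Conversion to 13-hydroperoxylinoleic acid followed at 234 nm and compared with NDGA as standard inhibitor. Run at least in triplicate; SD of absorbance under 10% of mean.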

Assay [22] concerns Rattus norvegicus. The assay is described as follows: Onset of arthritis measured as arthritic score at i.p. dose of 0.001 m mol/kg in rats injected intradermally with Freund's adjuvant after 0 days. It counts as functional. Summed up:
as §3

Assay [23] is described as follows: Percent heme protein dependent lipid peroxidation at (1 mM) upon incubation for 10 min at 37 degree C. in pH 7.4 with arachidonic acid and H2O2. The assay is classed as functional. The method in brief: as §1
Assay [24] has as its system Rattus norvegicus. The assay is described as follows: Onset of arthritis measured as arthritic score at i.p. dose of 0.001 m mol/kg in rats injected intradermally with Freund's adjuvant after 2 days. It counts as functional. Summed up:
as §3

For assay [25], the system named is Rattus norvegicus. As to the kind of experiment: Percent change in body weight of (FA) adjuvant induced rats at i.p. dose of 0.001 m mol/kg after 24 days. It counts as functional.
In assay [26] the test system is Rattus norvegicus. The assay is described as follows: Percent inhibition of carrageenan 2% (0.1 mL intradermal) induced paw edema at the i.p. dose of 0.01 m mol/kg in fisher 344 rats; n=5; no action. The assay is classed as functional, organism-based. Summed up:
as §2

A short description of assay [27]: Superoxide radical scavenging activity at 1 mM upon incubation for 2 min at RT in pH 7.4 with PMS, NADH and NBT by nitroblue tetrazolium method; no action.

Sequence of Prostaglandin G/H synthase 1 (Homo sapiens) (P23219 whole entry): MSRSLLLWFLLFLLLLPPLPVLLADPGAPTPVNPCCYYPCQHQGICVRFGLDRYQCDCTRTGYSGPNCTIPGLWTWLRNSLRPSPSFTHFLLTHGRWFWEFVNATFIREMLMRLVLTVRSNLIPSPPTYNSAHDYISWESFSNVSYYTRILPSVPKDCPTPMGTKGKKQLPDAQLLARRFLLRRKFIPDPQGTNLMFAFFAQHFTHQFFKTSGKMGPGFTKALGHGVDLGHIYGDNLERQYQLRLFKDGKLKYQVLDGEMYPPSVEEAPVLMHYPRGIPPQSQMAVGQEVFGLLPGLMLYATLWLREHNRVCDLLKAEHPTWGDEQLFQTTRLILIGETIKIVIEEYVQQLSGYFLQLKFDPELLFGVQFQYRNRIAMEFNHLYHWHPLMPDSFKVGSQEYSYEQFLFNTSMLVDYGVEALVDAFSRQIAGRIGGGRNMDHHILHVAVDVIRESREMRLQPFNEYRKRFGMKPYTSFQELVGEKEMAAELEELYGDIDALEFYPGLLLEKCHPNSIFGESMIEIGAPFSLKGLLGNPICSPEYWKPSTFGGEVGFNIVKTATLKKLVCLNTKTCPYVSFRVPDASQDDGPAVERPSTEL

For the compound `CC(=O)CC(c1ccccc1)c1c(O)c2ccccc2oc1=O` (stereo not drawn) [WARFARIN], the Lipid peroxidation result in assay [1] and in assay [3] was “No action” throughout. In addition, the IC50 entry in [2] is listed as “No Action”. In assay [4], this compound displayed a Scavenging Activity of 25%. The compound further displayed an Inhibition with Rattus norvegicus [5] of 41%.

For `CCCCC1C(=O)N(c2ccccc2)N(c2ccccc2)C1=O` [PHENYLBUTAZONE], the Arthritic score in the assay with Rattus norvegicus [6] was determined as 9.

Take `O=c1ccc2ccc(O)c(CN3CCOCC3)c2o1`: the Arthritic score in the assay with Rattus norvegicus [7] came out at 2.5; with Rattus norvegicus [8], 0; in the assay with Rattus norvegicus [9], 0; in the assay with Rattus norvegicus [10], 1.25; in the assay with Rattus norvegicus [11] it was 0; in the assay with Rattus norvegicus [13] it was 0. The Arthritic score in the assay with Rattus norvegicus [14] turned out to be 4.25; in the assay with Rattus norvegicus [16], 0; in the assay on Rattus norvegicus [18], 1.2; in the assay with Rattus norvegicus [19] it was 3.25; in the assay on Rattus norvegicus [20] it was 3.5; in the assay with Rattus norvegicus [22], 0. Further, the Arthritic score in the assay with Rattus norvegicus [24] is listed as 0. This compound also registered a Paralysis with Rattus norvegicus [12] of 212 min. The compound also yielded a Scavenging Activity in [4] of 58.3%. Further, the Lipid peroxidation in assay [15] came out at 19.5%; in assay [23], 19.9%. Also, in assay [17], the inhibition was determined as 32%. Also, in the assay with Rattus norvegicus [5], the Inhibition amounted to 75.7%. In assay [21], this compound showed a half-inhibitory concentration (IC50) of more than 1000 µM. For the same compound, the “Change of body weight” value with Rattus norvegicus [25] turned out to be 7%.

For `O=c1ccc2ccc(O)cc2o1` [UMBELLIFERONE], the Arthritic score with Rattus norvegicus [7] is listed as 1.8; in the assay on Rattus norvegicus [8], 0; in the assay on Rattus norvegicus [9], 0; in the assay on Rattus norvegicus [10], 1.2; with Rattus norvegicus [11] it was 0; in the assay on Rattus norvegicus [13] it was 0. Further, the Arthritic score with Rattus norvegicus [14] is listed as 5.2; in the assay with Rattus norvegicus [16] it was 0; in the assay on Rattus norvegicus [18], 1.2; in the assay with Rattus norvegicus [19], 2.6; in the assay with Rattus norvegicus [20], 4; with Rattus norvegicus [22], 0. For the same compound, the Arthritic score in the assay on Rattus norvegicus [24] is 0. Also, the inhibition result in the assay on Rattus norvegicus [26] is “No Action”. The compound further displayed a Paralysis in the assay on Rattus norvegicus [12] of 232.5 min. The compound further yielded a Scavenging Activity in [4] of 80.6%. In addition, the figures for the Lipid peroxidation in assay [15] and in [23] were 14.6% and 26.1%, respectively. The IC50 in assay [21] amounted to 43 µM. Further, the “Change of body weight” value with Rattus norvegicus [25] came to 18.6%.

Consider `O=c1ccc2ccc(O)c(CN3CCNCC3)c2o1`, for which the Arthritic score in the assay on Rattus norvegicus [7] stood at 3.2; in the assay on Rattus norvegicus [8], 0; with Rattus norvegicus [9], 0; with Rattus norvegicus [10], 0; in the assay with Rattus norvegicus [11], 0; with Rattus norvegicus [13], 0. Besides, the Arthritic score in the assay with Rattus norvegicus [14] is 4.8; in the assay with Rattus norvegicus [16], 0; with Rattus norvegicus [18], 1.2; with Rattus norvegicus [19], 3; in the assay with Rattus norvegicus [20], 5.8; in the assay with Rattus norvegicus [22] it was 0. In the assay on Rattus norvegicus [24], the Arthritic score was found to be 0. In addition, the “Scavenging Activity” value in assay [27] was “No action”. The same compound came in with a Paralysis in the assay on Rattus norvegicus [12] of 292 min. The Lipid peroxidation in assay [15] came to 19.5%; in [23], 21.9%. In assay [17], this compound displayed an inhibition of 11%. This compound came in with an Inhibition with Rattus norvegicus [5] of 77.7%. In assay [21], this compound came in with a half-maximal inhibitory concentration (IC50) of 100 µM. Further, in the assay on Rattus norvegicus [25], the “Change of body weight” value was 18.4%.
